Five compounds from ChEMBL document CHEMBL2440074, “An epoxyisoprostane is a major regulator of endothelial cell function” (J Med Chem, 2013) can be followed below.

One may read the inhibition as the percentage by which the read-out fell short of the control.

What all share (format): functional
The species named for test [1] is Homo sapiens. As to the kind of experiment: Induction of HO-1 expression in HAEC at 3 uM after 4 hrs by qPCR analysis. In short, it runs like this:
(§1)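 Cultured HAECs, switched overnight to M199/10% FBS, exposed for 4 h to 3 μM lipid in M199 with 1% FBS, duplicate/replicate wells. Cells scraped, mRNA quantified by qPCR with GAPDH normalization; fold change of treated over untreated cells.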

The species entered for test [2] is Homo sapiens. As to the kind of experiment: Induction of IL-8 expression in HAEC at 3 uM after 4 hrs by qPCR analysis. In a few lines:
as §1

The species named for test [3] is Homo sapiens. As to the kind of experiment: Induction of HSP1A1 expression in HAEC at 3 uM after 4 hrs by qPCR analysis. On the technique in general: In qPCR the cycle at which signal appears reflects the starting amount.
Test [4] is filed under the species Homo sapiens. Briefly: Induction of ATF-3 expression in HAEC at 3 uM after 4 hrs by qPCR analysis. In short, it runs like this: as §1
For test [5], the species on record is Homo sapiens. Briefly: Induction of MCP1 expression in HAEC at 3 uM after 4 hrs by qPCR analysis. In short, it runs like this: as §1
For test [6], the species on record is Homo sapiens. As to the kind of experiment: Induction of NfKB1A expression in HAEC at 6 uM after 4 hrs by microarray assay relative to control. In short, it runs like this: (§2)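 Microarray on RNA from duplicate HAEC wells given 3 μM EI4 or 6 μM PEIPC in M199 with 1% FBS for 4 h, or left untreated. Probes with detection p < 0.001 retained. Fold change is mean treated probe level over mean control probe level. Genes counted as regulated at ≥1.2-fold.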

The species named for test [7] is Homo sapiens. As to the kind of experiment: Induction of E-selectin expression in HAEC at 6 uM after 4 hrs by qPCR analysis relative to control.
For test [8], the species on record is Homo sapiens. Briefly: Induction of CXCL6 expression in HAEC at 6 uM after 4 hrs by microarray assay relative to control. In a few lines:
as §2

The species named for test [9] is Homo sapiens. Briefly: Induction of IL-6 expression in HAEC at 6 uM after 4 hrs by microarray assay relative to control. In short, it runs like this: as §2
Test [10] is filed under the species Homo sapiens. As to the kind of experiment: Induction of VCAM-1 expression in HAEC at 6 uM after 4 hrs by microarray assay relative to control. In short, it runs like this: as §2
For test [11], the species on record is Homo sapiens. As to the kind of experiment: Induction of RelB expression in HAEC at 6 uM after 4 hrs by microarray assay relative to control. In a few lines: as §2
The species entered for test [12] is Homo sapiens. As to the kind of experiment: Induction of MCP1 expression in HAEC at 6 uM after 4 hrs by microarray assay relative to control. In short, it runs like this:
as §2

The species named for test [13] is Homo sapiens. Briefly: Induction of ICAM-1 expression in HAEC at 6 uM after 4 hrs by microarray assay relative to control. In short, it runs like this:
as §2

Test [14] is filed under the species Homo sapiens. As to the kind of experiment: Induction of CXCL1 expression in HAEC at 6 uM after 4 hrs by microarray assay relative to control. In short, it runs like this:
as §2

The species entered for test [15] is Homo sapiens. As to the kind of experiment: Induction of IL-8 expression in HAEC at 6 uM after 4 hrs by microarray assay relative to control. In a few lines:
as §2

The species entered for test [16] is Homo sapiens. Briefly: Inhibition of IL-1beta-induced MCP-1 protein expression in HAEC at 3 uM co-treated with IL-1beta measured after 4 hrs by ELISA. In short, it runs like this: (§3)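 HAECs preincubated 1 h with 3 μM EI4, then given 20 ng/mL IL-1β plus EI for 4 h. MCP-1 in the medium measured by ELISA and compared with IL-1β alone; significance by p value.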

For test [17], the species on record is Homo sapiens. Briefly: Inhibition of IL-1beta-induced E-selectin mRNA expression in HAEC at 3 uM treated 1 hr before IL-1beta stimulation measured after 4 hrs by qPCR analysis. In short, it runs like this:
(§4)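 RNA measured by qPCR. HAECs preincubated 1 h with 3 μM EI4, then exposed 4 h to 20 ng/mL IL-1β with EI still present. Value reported as percent reduction of the IL-1β-induced fold change.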

The species entered for test [18] is Homo sapiens. Briefly: Induction of IL-8 expression in HAEC at 3 uM after 4 hrs by microarray assay relative to control. In a few lines: as §2
Test [19] is filed under the species Homo sapiens. Briefly: Induction of ICAM-1 expression in HAEC at 3 uM after 4 hrs by microarray assay relative to control. In a few lines:
as §2

The species named for test [20] is Homo sapiens. Briefly: Inhibition of IL-1beta-induced CXCL6 mRNA expression in HAEC at 3 uM treated 1 hr before IL-1beta stimulation measured after 4 hrs by qPCR analysis. In short, it runs like this:
as §4

Test [21] is filed under the species Homo sapiens. As to the kind of experiment: Inhibition of IL-1beta-induced IL-6 mRNA expression in HAEC at 3 uM treated 1 hr before IL-1beta stimulation measured after 4 hrs by qPCR analysis. In short, it runs like this:
as §4

Test [22] is filed under the species Homo sapiens. As to the kind of experiment: Induction of NfKB1A expression in HAEC at 3 uM after 4 hrs by microarray assay relative to control. In a few lines:
as §2

The species named for test [23] is Homo sapiens. Briefly: Induction of RelB expression in HAEC at 3 uM after 4 hrs by microarray assay relative to control. In short, it runs like this: as §2
For test [24], the species on record is Homo sapiens. As to the kind of experiment: Inhibition of IL-1beta-induced MCP-1 protein expression in HAEC at 3 uM treated 1 hr before IL-1beta stimulation measured after 4 hrs by ELISA. In short, it runs like this:
as §3
On the technique in general: In an ELISA, binding on a coated surface is turned into a signal by an enzyme label.

For test [25], the species on record is Homo sapiens. As to the kind of experiment: Induction of IL-6 expression in HAEC at 3 uM after 4 hrs by microarray assay relative to control. In short, it runs like this: as §2
The species named for test [26] is Homo sapiens. As to the kind of experiment: Inhibition of IL-1beta-induced ICAM-1 mRNA expression in HAEC at 3 uM treated 1 hr before IL-1beta stimulation measured after 4 hrs by qPCR analysis. In short, it runs like this: as §4
The species entered for test [27] is Homo sapiens. As to the kind of experiment: Induction of MCP1 expression in HAEC at 3 uM after 4 hrs by microarray assay relative to control. In a few lines: as §2
For test [28], the species on record is Homo sapiens. As to the kind of experiment: Inhibition of IL-1beta-induced CXCL1 mRNA expression in HAEC at 3 uM treated 1 hr before IL-1beta stimulation measured after 4 hrs by qPCR analysis. In short, it runs like this:
as §4

The species named for test [29] is Homo sapiens. As to the kind of experiment: Induction of VCAM-1 expression in HAEC at 3 uM after 4 hrs by microarray assay relative to control. In a few lines:
as §2

For test [30], the species on record is Homo sapiens. As to the kind of experiment: Inhibition of IL-1beta-induced VCAM-1 mRNA expression in HAEC at 3 uM treated 1 hr before IL-1beta stimulation measured after 4 hrs by qPCR analysis. In a few lines:
as §4

Test [31] is filed under the species Homo sapiens. Briefly: Induction of IL-8 protein expression in HAEC at 0.75 to 1.5 uM after 4 hrs by ELISA. In short, it runs like this: (§5)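 HAECs kept overnight in M199 with 10% FBS, then left untreated or given increasing EI concentrations for 4 h in M199 with 1% FBS, triplicate wells. IL-8 and MCP-1 in the collected medium quantified by ELISA. Significance versus untreated control by Student t test.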

Test [32] is filed under the species Homo sapiens. As to the kind of experiment: Induction of CXCL6 expression in HAEC at 3 uM after 4 hrs by microarray assay relative to control. In short, it runs like this:
as §2

The nature of test [33]: Decrease of MCP-1 protein expression in HAEC at 6 uM after 4 hrs by ELISA. To be noted: Homo sapiens. In a few lines:
as §5

The species entered for test [34] is Homo sapiens. As to the kind of experiment: Inhibition of IL-1beta-induced MCP-1 mRNA expression in HAEC at 3 uM treated 1 hr before IL-1beta stimulation measured after 4 hrs by qPCR analysis. In short, it runs like this: as §4
The species named for test [35] is Homo sapiens. Briefly: Induction of CXCL1 expression in HAEC at 3 uM after 4 hrs by microarray assay relative to control. In a few lines:
as §2

The nature of test [36]: Decrease of IL-8 protein expression in HAEC at 6 uM after 4 hrs by ELISA. To be noted: Homo sapiens. In short, it runs like this: as §5
Test [37] is filed under the species Homo sapiens. As to the kind of experiment: Induction of E-selectin expression in HAEC at 3 uM after 4 hrs by microarray assay relative to control. In a few lines: as §2

Activity calls are given as the source filed them. The calls are words filed in the database; no cut-off is given here.

For `CCCCC/C=C\C[C@@H]1/C(=C\C2O[C@@H]2CCCC(=O)O)C(=O)CC1O` (single isomer, unassigned), the outcome in test [1], in [2], in [3] and in test [4] was Active.

With `CCCCC/C=C\C[C@H]1/C(=C\[C@@H]2O[C@H]2CCCC(=O)O)C(=O)C[C@H]1O`, the outcome in [1], in test [2], in test [3] and in [4] was Active.

In the case of `CCCCC/C=C\C[C@H]1/C(=C\[C@@H]2O[C@H]2CCCC(=O)O)C(=O)C[C@@H]1O`, the outcome in test [1], in test [2], in [5], in [3] and in [4] was Active.

On to `CCCCC/C=C\CC1/C(=C\C2OC2CCCC(=O)OC(COC(=O)CCCCCCCCCCCCCCC)COP(=O)([O-])OCC[N+](C)(C)C)C(=O)CC1O` (stereo not drawn), for which the fold change (FC) came out at 4 in [6]; 2.38 in test [7]; 1.4 in test [8]; 2.2 in test [9]; 1.2 in test [10]; 4.2 in test [11]. For the same compound, the fold change (FC) in [12] was found to be 13; in [13], 2.3; in test [14] it was 4.8; in test [15] it was 17. Besides, the outcome in [1], in [5] and in [4] was Active.

For the compound `CCCCC/C=C\C[C@@H]1/C(=C\[C@H]2O[C@@H]2CCCC(=O)O)C(=O)C[C@H]1O`, the inhibition entry in test [16] and in test [24] was “Active” in each case. Moreover, the inhibition in test [17] was 69.5%; in test [20] it was 87.6%; in [21], 76%; in test [26], 52.3%; in test [28], 53.4%; in test [30], 92.1%. Besides, the inhibition in test [34] worked out at 79.6%. In addition, the fold change (FC) came out at 3 in test [18]; 0.75 in test [19]; 0.79 in [22]; 0.8 in test [23]; 0.6 in test [25]; 0.2 in test [27]. Also, the fold change (FC) turned out to be 0.27 in test [29], 0.59 in [32], 1.3 in test [35] and 0.21 in test [37]. Besides, the result in [1], in test [2], in [31], in test [33], in [5] and in test [3] was Active. For the same compound, the outcome in test [36] and in test [4] was Active.
